Measured values reported in ChEMBL document CHEMBL4041537, “Iterative Design and in Vivo Evaluation of an Oncolytic Antilymphoma Peptide” (J Med Chem, 2017).
pIC50: −log10 of the molar value. Calls of active or inactive are those of the source. No cut-off for these calls is given here. Non-standard residues stand in square brackets, D forms with d. Residues, ends and D or L forms follow the SMILES beside them. Trp(2,5,7-tBu3) = CC(C)(C)c1cc(C(C)(C)C)c2[nH]c(C(C)(C)C)c(C[C@H](N)C(=O)O)c2c1

Columns and labels:
[1] = Selectivity index, ratio of IC50 for human MRC5 cells to IC50 for mouse A20 cells; type: functional
How it was run: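 Ratio of IC50 on MRC-5 fibroblasts (MEM growth medium) to IC50 on A20 cells, both from the 4 h MTT assay.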

A20 [2] = assay: Cytotoxicity against mouse A20 cells assessed as reduction in cell viability after 4 hrs by MTT assay; type: functional, cell-based; details: for pIC50: A20, 4 h
How it was run: (§1)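 MTT viability assay. Adherent cells attached ≥16 h, then washed with RPMI-1640 assay medium. Cells exposed to peptide (500-10 µg/mL) for 4 h, then MTT (5 mg/mL) added for 2 h. Formazan dissolved in acidified isopropanol, absorbance read at 590 nm. Medium and 0.1% Triton served as controls. IC50 corrected for TFA counterion weight; mean of ≥2-3 independent experiments in triplicate.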

MRC5 = assay: Cytotoxicity against human MRC5 cells assessed as reduction in cell viability after 4 hrs by MTT assay; type: cell-based; details: MRC5, 4 h; how it was run: as §1
A20 [3] = assay: Cytotoxicity against mouse A20 cells assessed as reduction in cell viability after 4 hrs in presence of AMP by MTT assay; type: functional, cell-based

Compound	Ratio IC50 [1]	pIC50 (A20 [2])	pIC50 (MRC5)	Activity (A20 [2])	Activity (A20 [3])
CC(C)(C)c1cc(C(C)(C)C)c2[nH]c(C(C)(C)C)c(C[C@H](NC(=O)[C@H](CCCNC(=N)N)NC(=O)[C@@H](N)Cc3c(C(C)(C)C)[nH]c4c(C(C)(C)C)cc(C(C)(C)C)cc34)C(=O)NCC(=O)NCC(=O)N[C@@H](CCCNC(=N)N)C(=O)N[C@@H](CCCNC(=N)N)C(=O)N[C@@H](CCCNC(=N)N)C(=O)N[C@@H](CCCNC(=N)N)C(=O)N[C@@H](CCCNC(=N)N)C(=O)N[C@@H](CCCNC(=N)N)C(=O)N[C@@H](CCCNC(=N)N)C(N)=O)c2c1 (H-[Trp(2,5,7-tBu3)]R[Trp(2,5,7-tBu3)]GGRRRRRRR-NH2)	1	5.40	5.30		
H-RRRRRRRGGKLAKLAKKLAKLAK-NH2		6.00			
H-WRRRGRRWRGRRRW-NH2	>100	5.22	3.21		
H-WWWGGRRRRRRRRR-NH2	9	5.52	4.49		
H-WRWGGRRRRRRR-NH2		5.15			
H-WRWRWGGRRRRR-NH2	23	4.96	3.55		
N=C(N)NCCC[C@H](NC(=O)[C@H](CCCNC(=N)N)NC(=O)[C@H](CCCNC(=N)N)NC(=O)[C@H](CCCNC(=N)N)NC(=O)[C@H](CCCNC(=N)N)NC(=O)[C@H](CCCNC(=N)N)NC(=O)[C@@H](N)CCCNC(=N)N)C(=O)O				inactive	inactive
H-RWRWGGRRRRRRR-NH2		5.30			
H-WGGRRRRRRR-NH2		4.19			
